Experiments:
[1] = target: mCB2 receptor (Mus musculus, UniProt P47936); assay: Photolabeling of mCB2; type: binding; conditions: HEK293 cell membranes expressing mCB2, photoactivated
Procedure, shortened: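 Compound-free membranes were run in parallel as control. Incubated 30 min at 37°C, then UV-irradiated at 365 nm for 1 h on ice. Washed with 1% BSA TME, then plain TME. Followed by [3H]CP-55940 saturation binding.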

[2] = target: hCB2 (Homo sapiens, UniProt P34972); assay: Photolabeling of hCB2; type: binding
Sequence of hCB2 (P34972 whole entry): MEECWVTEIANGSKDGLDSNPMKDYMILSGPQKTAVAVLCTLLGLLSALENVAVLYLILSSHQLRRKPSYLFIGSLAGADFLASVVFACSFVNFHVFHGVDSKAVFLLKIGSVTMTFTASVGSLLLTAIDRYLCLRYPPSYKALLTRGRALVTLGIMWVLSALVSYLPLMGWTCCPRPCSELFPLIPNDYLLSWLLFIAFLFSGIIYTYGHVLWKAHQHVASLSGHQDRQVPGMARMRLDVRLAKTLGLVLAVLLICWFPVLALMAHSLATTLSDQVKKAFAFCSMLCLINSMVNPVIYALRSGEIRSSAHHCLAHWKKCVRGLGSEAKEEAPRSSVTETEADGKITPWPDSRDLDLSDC

Sequence of mCB2 receptor (P47936 whole entry): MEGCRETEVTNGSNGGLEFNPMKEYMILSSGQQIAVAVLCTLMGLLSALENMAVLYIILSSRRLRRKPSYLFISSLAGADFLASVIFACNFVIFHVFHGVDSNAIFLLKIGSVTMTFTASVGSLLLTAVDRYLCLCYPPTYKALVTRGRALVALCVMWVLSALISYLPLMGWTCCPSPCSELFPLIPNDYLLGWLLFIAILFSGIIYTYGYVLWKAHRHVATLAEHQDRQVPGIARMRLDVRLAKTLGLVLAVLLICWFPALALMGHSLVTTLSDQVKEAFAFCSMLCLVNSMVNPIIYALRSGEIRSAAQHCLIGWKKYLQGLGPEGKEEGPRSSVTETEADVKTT

## CC1(C)Oc2cc(C(=O)c3c[nH]c4ccccc34)cc(O)c2[C@@H]2C[C@H](O)CC[C@H]21 [Compound 50]
[1]
  ability to photolabel the mCB2 receptor: failed to label mCB2

## CC1(C)Oc2cc(C(=O)c3cccc(C(F)(F)F)c3)cc(O)c2[C@@H]2C[C@H](O)CC[C@H]21 [Compound 49]
[1]
  ability to photolabel the mCB2 receptor: also labeled, however, less effectively
[2]
  extent of labeling of hCB2: 30%

From PMC3445631 (Bioorganic & medicinal chemistry letters, 2012)
